Measured values reported in PMC6447045 (Nature chemical biology, 2019).

Columns and labels:
[1] = test system: HIF-2 and HIF-1 target genes in Hep3B cells; test: qPCR of HIF target genes in Hep3B cells under hypoxia; format: cell-based; conditions: hypoxia (1% O2), 10 μM, 8 h
[2] = test system: HIF-2 target genes in 786-O cells; test: qPCR of endogenous HIF-2 target genes in 786-O cells; format: cell-based; conditions: 24 hours, PT2385 0.01-10 μM, T1001, M1001, M1002 10 μM
Method in brief: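 786-O cells were grown in RPMI1640 with 10% FBS in 6-well plates at 37 °C, 5% CO2. Compound was given at various concentrations with 0.1% DMSO, and DMSO alone served as control. After 24 h, RNA was isolated and converted to cDNA. SYBR Green real-time PCR was normalized to ACTB. Values are mean ± s.d., n=3 independent cultures.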

[3] = target: HIF-1α-ARNT heterodimer (Mus musculus, UniProt Q61221); test: TR-FRET-based in vitro binding assay, HIF-1α-ARNT; format: biochemical
[4] = test system: HIF-2 (EPO and NDRG1) and HIF-1 (PGK1) target genes in Hep3B cells; test: qPCR in Hep3B cells, PHD inhibitors and HIF-2α agonist co-treatment; format: cell-based; conditions: 10 μM PHD inhibitor alone
Method in brief: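 Hep3B cells were grown in DMEM with 10% FBS in 6-well plates. They were pretreated with 10 μM molidustat or roxadustat for 8 h, then 5 μM agonist was added (final DMSO 0.1%). After a further 24 h, RNA was isolated and reverse-transcribed. Target mRNAs were quantified by SYBR Green real-time PCR and normalized to ACTB in the same sample.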

effect on HIF-1α-ARNT subunit interactions [3] | Compound | effect on expression of HIF-2 specific and HIF-1 specific genes [1] | effect on expression of endogenous HIF-2 target genes [2] | effect on HIF-1 selective target gene (PGK1) [4] | increase of expression of HIF-2 target genes (EPO and NDRG1) [4]
no PT2385 effect | CS(=O)(=O)c1ccc(Oc2cc(F)cc(C#N)c2)c2c1[C@H](O)C(F)(F)C2 [PT2385, (S)-3-((2,2-Difluoro-1-hydroxy-7-(methylsulfonyl)-2,3-dihydro-1 H-inden-4-yl)oxy)-5-fluorobenzonitrile] | decreased the expression of HIF-2 specific genes (VEGF, EPO and NDRG1) but not the HIF-1 specific gene (PGK1) | dose-dependent inhibitory activity | – | –
– | O=c1c(-n2ccnn2)c[nH]n1-c1cc(N2CCOCC2)ncn1 [molidustat] | – | – | relatively small effects | 3–5 fold
– | Cc1nc(C(=O)NCC(=O)O)c(O)c2ccc(Oc3ccccc3)cc12 [roxadustat] | – | – | relatively small effects | 3–5 fold
